As a reminder, the MIC is the smallest concentration in the dilution series that meets the test's criterion for growth inhibition. High values mean a less susceptible organism, low ones a more susceptible organism.

Values after ≈ are worked out from the molar mass of the structure shown.

Common to all, as to assay type: functional
Assay [1] deals with Escherichia coli. Nature of the assay: Antibacterial activity against aminoglycoside-resistant Escherichia coli TG1 pSF815 after 12 to 18 hrs. The method, boiled down:
(§1)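 Broth microdilution MIC. Bacteria grown in Trypticase Soy broth at 35 °C for 1–2 h, adjusted with broth to A625 0.08–0.1, then 100 µL diluted into 10 mL broth. Wells received diluted inoculum plus 2-fold serial dilutions of compound. Incubated 35 °C for 12–18 h. MIC taken as lowest concentration inhibiting growth, in µg/mL.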

In assay [2] the test system is Escherichia coli. Nature of the assay: Antibacterial activity against aminoglycoside-resistant Escherichia coli TG1 pTZ19U-3 after 12 to 18 hrs. The method, boiled down:
as §1

Assay [3] concerns Escherichia coli. Nature of the assay: Antibacterial activity against Escherichia coli ATCC 25922 after 12 to 18 hrs. The procedure, abridged: as §1
Assay [4] concerns Klebsiella pneumoniae. Nature of the assay: Antibacterial activity against Klebsiella pneumoniae ATCC 13883 after 12 to 18 hrs. The procedure, abridged: (§2)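 Broth microdilution in Trypticase Soy broth. Bacteria grown at 35 °C for 1–2 h, adjusted with broth to A625 0.08–0.1, then diluted 100 µL into 10 mL broth. 50 µL inoculum was combined with 50 µL of 2-fold serial compound dilutions and incubated at 35 °C for 12–18 h. MIC taken as the lowest concentration inhibiting growth.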

Assay [5] concerns Escherichia coli. Nature of the assay: Antibacterial activity against aminoglycoside-susceptible Escherichia coli TG1 after 12 to 18 hrs. The procedure, abridged:
as §1

A further assay concerns Pseudomonas aeruginosa. Nature of the assay: Antibacterial activity against Pseudomonas aeruginosa ATCC 27853 after 12 to 18 hrs. The method, boiled down: as §2
A further assay has as its system Staphylococcus aureus. Description: Antibacterial activity against methicillin-resistant Staphylococcus aureus ATCC 33591 after 12 to 18 hrs. The procedure, abridged: as §1
The subject of assay [6] is Klebsiella pneumoniae. Nature of the assay: Antibacterial activity against Klebsiella pneumoniae ATCC 700603 after 12 to 18 hrs. The procedure, abridged: as §2

`NCC[C@H](O)C(=O)N[C@@H]1C[C@H](N)[C@@H](O[C@H]2O[C@H](CN)[C@@H](O)[C@H](O)[C@H]2N)[C@H](O[C@@H]2O[C@H](CO)[C@H](O)[C@H]2O)[C@H]1O` [BUTIROSIN A]: the MIC in the assay on Escherichia coli [1] stood at 0.5 µg/mL (≈ 0.9 µM); with Escherichia coli [2], 0.5 µg/mL (≈ 0.9 µM); against Escherichia coli [3], 4 µg/mL (≈ 7.2 µM); in the assay on Klebsiella pneumoniae [4], 1 µg/mL (≈ 1.8 µM); in the assay with Escherichia coli [5] it was 1 µg/mL (≈ 1.8 µM); in the assay on Pseudomonas aeruginosa, 1 µg/mL (≈ 1.8 µM). The MIC with Staphylococcus aureus is at least 32 µg/mL; in the assay with Klebsiella pneumoniae [6], 1 µg/mL (≈ 1.8 µM).
For the molecule `NC[C@H]1O[C@H](O[C@H]2[C@H](O[C@@H]3O[C@H](CO)[C@@H](O)[C@H]3O)[C@@H](O)[C@H](N)C[C@@H]2N)[C@H](N)[C@@H](O)[C@@H]1O` [RIBOSTAMYCIN], the MIC against Escherichia coli [1] was 4 µg/mL (≈ 8.8 µM); in the assay with Escherichia coli [2], at least 32 µg/mL; in the assay on Escherichia coli [3], 8 µg/mL (≈ 17.6 µM); against Escherichia coli [5] it was 4 µg/mL (≈ 8.8 µM).
As for `CCCO[C@@H]1[C@@H](O[C@@H]2O[C@H](C)[C@@H](N)[C@H](O)[C@H]2O)[C@H](O[C@H]2O[C@H](CN)[C@@H](O)[C@H](O)[C@H]2N)[C@@H](N)C[C@H]1NC(=O)[C@@H](O)CCN`, the MIC in the assay on Escherichia coli [1] was at least 32 µg/mL; in the assay on Escherichia coli [2], at least 32 µg/mL; in the assay with Escherichia coli [3] it was at least 32 µg/mL; against Escherichia coli [5] it was 8 µg/mL (≈ 13.1 µM).
With `C[C@H]1O[C@@H](O[C@@H]2[C@@H](O)[C@H](N)C[C@H](N)[C@H]2O[C@H]2O[C@H](CN)[C@@H](O)[C@H](O)[C@H]2N)[C@H](O)[C@@H](O)[C@@H]1N`, the MIC in the assay on Escherichia coli [1] was 8 µg/mL (≈ 17.1 µM); in the assay with Escherichia coli [2], at least 32 µg/mL; against Escherichia coli [3] it was 8 µg/mL (≈ 17.1 µM); in the assay on Klebsiella pneumoniae [4], 4 µg/mL (≈ 8.56 µM); in the assay with Escherichia coli [5] it was 8 µg/mL (≈ 17.1 µM); in the assay on Pseudomonas aeruginosa, 4 µg/mL (≈ 8.56 µM). For the same molecule, the MIC in the assay on Staphylococcus aureus is at least 32 µg/mL; against Klebsiella pneumoniae [6] it was 16 µg/mL (≈ 34.2 µM).
`C[C@H]1O[C@@H](O[C@@H]2[C@@H](OCCO)[C@H](NC(=O)[C@@H](O)CCN)C[C@H](N)[C@H]2O[C@H]2O[C@H](CN)[C@@H](O)[C@H](O)[C@H]2N)[C@H](O)[C@@H](O)[C@@H]1N`: the MIC in the assay with Escherichia coli [1] turned out to be 8 µg/mL (≈ 13.1 µM); in the assay with Escherichia coli [2], 16 µg/mL (≈ 26.1 µM); against Escherichia coli [3] it was 16 µg/mL (≈ 26.1 µM); in the assay with Escherichia coli [5] it was 2 µg/mL (≈ 3.26 µM).
In the case of `C[C@H]1O[C@@H](O[C@@H]2[C@@H](O)[C@H](NC(=O)[C@@H](O)CCN)C[C@H](N)[C@H]2O[C@H]2O[C@H](CN)[C@@H](O)[C@H](O)[C@H]2N)[C@H](O)[C@@H](O)[C@@H]1N`, the MIC against Escherichia coli [1] came out at 2 µg/mL (≈ 3.52 µM); in the assay with Escherichia coli [2], 4 µg/mL (≈ 7.03 µM); in the assay with Escherichia coli [3], 8 µg/mL (≈ 14.1 µM); in the assay with Klebsiella pneumoniae [4] it was 1 µg/mL (≈ 1.76 µM); in the assay with Escherichia coli [5] it was 4 µg/mL (≈ 7.03 µM); in the assay on Pseudomonas aeruginosa, 2 µg/mL (≈ 3.52 µM). Moreover, the MIC was at least 32 µg/mL in the assay on Staphylococcus aureus and 1 µg/mL (≈ 1.76 µM) in the assay with Klebsiella pneumoniae [6].
Take `C[C@H]1O[C@@H](O[C@@H]2[C@@H](OCCN)[C@H](NC(=O)[C@@H](O)CCN)C[C@H](N)[C@H]2O[C@H]2O[C@H](CN)[C@@H](O)[C@H](O)[C@H]2N)[C@H](O)[C@@H](O)[C@@H]1N`: the MIC against Escherichia coli [1] is 2 µg/mL (≈ 3.27 µM); in the assay with Escherichia coli [2] it was 1 µg/mL (≈ 1.63 µM); in the assay on Escherichia coli [3], 8 µg/mL (≈ 13.1 µM); with Klebsiella pneumoniae [4], 4 µg/mL (≈ 6.54 µM); against Escherichia coli [5], 8 µg/mL (≈ 13.1 µM); against Pseudomonas aeruginosa it was 0.5 µg/mL (≈ 0.817 µM). Moreover, the MIC with Staphylococcus aureus was at least 32 µg/mL; against Klebsiella pneumoniae [6], 2 µg/mL (≈ 3.27 µM).
Take `NC[C@@H]1O[C@H](O[C@H]2[C@@H](O)[C@H](O[C@@H]3[C@@H](O)[C@H](N)C[C@H](N)[C@H]3O[C@H]3O[C@H](CN)[C@@H](O)[C@H](O)[C@H]3N)O[C@@H]2CO)[C@H](N)[C@@H](O)[C@@H]1O` [FRAMYCETIN]: the MIC is 4 µg/mL (≈ 6.51 µM) against Escherichia coli [1]; at least 32 µg/mL with Escherichia coli [2]; 4 µg/mL (≈ 6.51 µM) in the assay with Escherichia coli [3]; 8 µg/mL (≈ 13 µM) in the assay with Klebsiella pneumoniae [4]; 4 µg/mL (≈ 6.51 µM) against Escherichia coli [5]; 0.5 µg/mL (≈ 0.813 µM) in the assay with Pseudomonas aeruginosa. In addition, the figures for the MIC against Staphylococcus aureus and in the assay on Klebsiella pneumoniae [6] were at least 32 µg/mL and 16 µg/mL (≈ 26 µM), respectively.
